Efflux pump mplx: inhibitors of Candida antifungal efflux pumps expressed in yeast | inhibition, % at 10 µM | actives 0.44% (n = 330,000) | AID 485275 | S. cerevisiae Candida pump triplex, Nile Red efflux;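 active means plate passing quality check with inhibition over a set limit, or well fluorescence over plate mean plus 4 SD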;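 further: Nile Red retained in pooled yeast measured as flow cytometry median fluorescence; 0% = buffer negative control and 100% = Enniatin B positive control; higher means more Nile Red kept so more efflux inhibition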
Mot1-301 SUMO: inhibitors of SUMOylation pathway: yeast Mot1-301 growth rescue | S. cerevisiae Mot1-301 growth rescue, ATP luminescence, 38.5C; percent above DMSO median, 100 means doubled | AID 2716 | growth rescue, % at 18.8 µM | actives 1% (n = 320,000);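 active means every valid replicate shows activation above 250% relative to neutral control wells; inactive means the rest, any valid replicate at or below 250%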;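 further: OY570 slx delta 5 strain wells were the positive control but not used for scaling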
Cneo AK release: Cryptococcus neoformans lysis via adenylate kinase release | lysis activity, % at 15 µM | C. neoformans lysis, adenylate kinase release luminescence, 4 h; normalised: neutral wells 0, clomiphene wells 100 | actives 0.2% (n = 360,000);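 active means mean lysis activity across replicates of at least 80%, whatever share of replicates individually reach that level; inactive means mean lysis activity below 80%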
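Assay system: C. neoformans cells. Amount: yeast cell density of 5 × 10^6 cells/mL. Technique: AK luminescence. Buffer or medium: YPD. Times: static 4 h at 37 °C with compound, 1 h detection. Dosing: single-point compound dose. Read-out: lysis from increased AK signal.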
C2C12 statin: suppression of simvastatin myotoxicity; actives 0.78% (n = 330,000); rescue of ATP level, % at 7.49 µM; C2C12 myotubes + simvastatin, ATP luminescence, 48 h; scaled: DMSO 0, geranylgeraniol control 100;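 active means mean ATP rescue above about 67%, or every replicate alone reaching that limit, limit read from the data, passing the limit was not always enough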;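 further: myotubes were challenged with 10 µM simvastatin during compound exposure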
* = called active by the depositor; . = no result shown. Shown are actives, neighbours in structure and some others; about 1.8% of the full set was active somewhere.

SMILES	Efflux pump mplx	Mot1-301 SUMO	Cneo AK release	C2C12 statin
C[C@@H]1CCCCO[C@@H](CN(C)Cc2ccc(C(F)(F)F)cc2)[C@H](C)CN([C@@H](C)CO)C(=O)c2cc(NS(=O)(=O)c3ccccc3)ccc2O1	.	.	-9	.
O=C(Nc1cccc(F)c1)N[C@H]1CC[C@H](CCNS(=O)(=O)c2cccc(Cl)c2)O[C@@H]1CO	.	.	105*	15
O=C(Nn1c(O)c(C=C2N=c3ccccc3=N2)sc1=S)c1ccccc1Cl	1	-9	-1	11
O=C1/C(=C/c2ccccc2)CCC1C1CCCC1 (stereo not given)	0	13	0	-7
C[C@@]12C(=O)Nc3ccc(Cl)cc3C(=O)N1[C@H]1c3ccccc3OC[C@@H]1[C@@H]2c1ccccc1	0	543*	-4	15
C[C@H]1CN([C@@H](C)CO)C(=O)c2cccc(NS(=O)(=O)c3cccs3)c2O[C@@H]1CN(C)Cc1ccc(Oc2ccccc2)cc1	.	.	2	83*
O=C(NCc1nnc(SCc2ccccc2)n1-c1ccc(F)cc1)C12CC3CC(CC(C3)C1)C2	0	-7	4	.
O=C(Cc1ccccc1)N/N=C/c1cc(Br)cc(Cl)c1O	1	358*	.	.
COc1cc(N)c(Cl)cc1NC(=O)c1ccccc1	0	0	-5	4
CCC(CC)NC(=O)COC(=O)c1ccc(OCC(=O)Nc2ccccc2OC)c(OC)c1	0	-14	-1	67*
COC(=O)Nc1ccc(S(=O)(=O)Nc2ccccc2F)cc1	0	0	2	22
O=C(CSc1ccc(Cl)cc1)OCc1nnc(-c2ccccc2)o1	0	18	0	69*
CO[C@@H]1CN(C)C(=O)c2cc(NC(=O)NC(C)C)ccc2OC[C@@H](C)N(C)C[C@@H]1C	.	.	1	-4
CCn1c2c(c3cc(Cl)ccc31)CCCC2=O	0	3	1	-11
COc1ccc(C2NC(c3ccc(OC)cc3)C(c3ccccc3)C(=O)C2c2ccccc2)cc1 (stereo not given)	-1	-12	.	.
COc1cccc(S(=O)(=O)N(C)C[C@@H]2Oc3ncc(-c4cccc(F)c4)cc3C(=O)N([C@H](C)CO)C[C@@H]2C)c1	.	.	112*	7
O=C(OCCOc1ccc(Br)cc1)c1cnccn1	0	259	5	117*
CN(C(=O)c1ccc(N2CCCCC2)c([N+](=O)[O-])c1)C1CCS(=O)(=O)C1 (stereo not given)	1	-9	-1	108*
CCOc1ccccc1CNC(=O)c1ccc2c(c1)N(CC)CCS2	0	3	4	27
CCCC(=O)Nc1cc(-c2nn(C)c(=O)c3ccccc23)ccc1N1CCOCC1	0	178	0	-7
CCCCNC(=O)c1cc2nc3c(c(C(F)(F)F)n2n1)CCc1ccccc1-3	0	-7	3	76*
CCOC(=O)c1cnc2c(-c3ccc(Cl)cc3)c(C)nn2c1N	0	2	0	87*
COc1ccc2[nH]cc(C(=O)CN3CCCC(C)C3)c2c1 (stereo not given)	0	-7	-2	3
CC(C)(c1ccc(O)cc1)c1ccc(O)cc1	0	14	1	8
CC(C)c1nnc(NC(=O)CCC(=O)N2CCN(Cc3ccc(F)cc3)CC2)s1	0	122	1	8
SMILES	Efflux pump mplx	Mot1-301 SUMO	Cneo AK release	C2C12 statin
C[C@H]1CN([C@@H](C)CO)C(=O)Cc2cc(NC(=O)Nc3ccc(C(F)(F)F)cc3)ccc2O[C@H]1CN(C)C(=O)Nc1ccc(F)cc1	.	.	-1	83*
CCCNC(=O)N(C)C[C@H]1Oc2ncc(C#Cc3ccccc3F)cc2C(=O)N([C@@H](C)CO)C[C@H]1C	.	.	-2	.
C#CCN1C(=O)C2C(C(=O)NC)C3C=CC2(O3)C1C(=O)NCc1ccc(OC)cc1 (stereo not given)	0	-12	0	-7
CCO[C@H]1OC(C(=O)NC2CC2)=C[C@@H](c2ccccc2)[C@@H]1CCCO	0	9	4	2
Cc1ccc(S(=O)(=O)N(C)C)cc1NC(=S)NNC(=O)C1CC1	1	.	.	.
CC(=O)N[C@H]1CC[C@H](CCNC(=O)C2CCC2)O[C@@H]1CO	.	.	101*	-1
CCCOC(=O)c1c(NC(=O)CCC(=O)O)sc2c1CCCCC2	0	3	.	4
CN1/C(=C\C(=O)COC(=O)Cn2nnc(-c3ccccc3)n2)C(C)(C)c2ccccc21	0	268*	1	.
COc1cc(NC(=O)[C@H]2CSCN2C(=O)[C@@H]2CCC(=O)N2)cc(OC)c1OC	0	5	1	-1
COC(=O)C(F)(F)Sc1c(C)[nH]c2ccccc12	0	7	-1	1
CS(=O)(=O)c1ccccc1C(=O)N(CCc1ccccc1)Cc1ccccc1	0	-5	-6	-4
CC1Oc2ccccc2C=C1C1/C(=C(/O)c2ccccc2)C(=O)C(=O)N1CCCN(C)C (stereo not given)	0	286*	.	9
CC(C)c1cccc(C(C)C)c1OC(=O)[C@H]1OC(c2ccc(Br)cc2)=C[C@@H]1c1ccc(Br)cc1	0.8*	3	-3	8
CCS(=O)(=O)c1ncc(Cl)c(C(=O)Nc2ccc(C)cc2)n1	0	16	1	127*
Clc1ccc(Cl)c(OCCN2CCCC2)c1	0	77	4	4
O=C(Cn1nnc(-c2ccncc2)n1)N(C1CCCCC1)C1CCCCC1	0	116	0	124*
C[C@@H]1CN([C@H](C)CO)C(=O)c2cccc(NC(=O)C3CCOCC3)c2O[C@@H]1CN(C)Cc1ccc(C(=O)Nc2ccccc2N)cc1	.	.	2	110*
COc1ccc(OC)c(NC(=O)CNC(c2ccccc2)c2ccccc2)c1	0	-8	1	-4
Clc1ccc(-c2nnc(C3CCCCC3)o2)cc1	0	-1	0	123*
N=c1c(C(=O)NCCc2ccccc2)cc2c(=O)n3ccccc3nc2n1Cc1ccco1	0	-4	.	-27
Cc1ccc(S(=O)(=O)N2CCOCC2)cc1C(=O)NCCCn1ccnc1	0	-18	-1	0
C[C@H]1CN([C@@H](C)CO)S(=O)(=O)c2ccc(-c3ccccc3)cc2O[C@@H]1CN(C)C(=O)C1CCCCC1	.	.	5	9
CSc1nc2c(c(=O)[nH]1)CCCC2	0	285	0	119*
O=C(Nc1cccc2ccccc12)ON=C1CCCCC1	.	.	-3	14
C[C@@H]1CN([C@@H](C)CO)C(=O)c2cc(NC(=O)Nc3ccc4c(c3)OCO4)ccc2O[C@H]1CN(C)Cc1ccc(Oc2ccccc2)cc1	.	.	89*	.
C[C@@H]1CN([C@H](C)CO)C(=O)c2cc(NC(=O)CCC(F)(F)F)ccc2O[C@H]1CN(C)CC1CCCCC1	.	.	11	-2
Cc1csc(SCC(=O)NCc2ccc3c(c2)OCO3)n1	0	-18	.	.
CC(=O)Oc1ccc2nc(-c3ccc(Br)o3)oc(=O)c2c1	0	-18	0	-9

Screening results from PubChem BioAssay.
